Screening results as filed in PubChem.
Only some compounds are listed: those with a hit (about 1.7% of all), similar ones and a draw of the others.
SR-BI DiI inh: inhibitors of SR-BI mediated HDL lipid uptake, primary screen, ldlA[mSR-BI] cells, fluorescence, single point; inhibition, % at 12.5 µM; AID 488896, 2010; 320,000 compounds, 0.96% hits; Scavenger receptor class B member 1 (Mus musculus), Q61009; ldlA[mSR-BI] CHO cells, DiI-HDL uptake fluorescence, 3 h;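 active = mean replicate inhibition of at least 70% and a set share of replicates each scoring 70 or more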;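 note: 0% = median of neutral control wells and 100% = median of positive control wells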
Target sequence (Q61009 whole entry, looked up): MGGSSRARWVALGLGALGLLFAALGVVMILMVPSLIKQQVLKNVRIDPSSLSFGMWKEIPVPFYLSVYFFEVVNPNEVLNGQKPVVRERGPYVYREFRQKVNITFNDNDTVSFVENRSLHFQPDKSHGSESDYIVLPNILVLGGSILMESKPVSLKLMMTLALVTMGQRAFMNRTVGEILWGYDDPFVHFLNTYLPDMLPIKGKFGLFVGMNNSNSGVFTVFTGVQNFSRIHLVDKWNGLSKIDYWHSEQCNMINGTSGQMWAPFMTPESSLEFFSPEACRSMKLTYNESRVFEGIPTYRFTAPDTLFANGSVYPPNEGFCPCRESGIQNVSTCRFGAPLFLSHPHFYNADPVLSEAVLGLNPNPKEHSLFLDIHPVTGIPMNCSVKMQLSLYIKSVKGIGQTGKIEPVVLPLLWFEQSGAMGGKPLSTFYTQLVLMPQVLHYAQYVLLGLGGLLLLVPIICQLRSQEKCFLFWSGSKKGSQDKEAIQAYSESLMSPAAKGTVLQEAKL
C2C12 statin: suppressors of statin myotoxicity in C2C12 myotubes, primary screen, cell-based, single point, plate reader. C2C12 myotubes + simvastatin, ATP luminescence, 48 h; scaled: DMSO 0, geranylgeraniol control 100. AID 602340, 2012. rescue of ATP level, % at 7.49 µM. 330,000 compounds, 0.78% hits;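 active = mean ATP rescue above about 67%, or every replicate alone reaching that limit, limit read from the data, passing the limit was not always enough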;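 note: myotubes were challenged with 10 µM simvastatin during compound exposure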
Vif inh: HIV Vif self-association inhibitors, primary screen, imaging, HEK293T, single point | HEK293T cells, Vif self-association by quenched fluorescence, 24 h | inhibition, % at 7.49 µM | 340,000 compounds, 0.35% hits; in the data active = inhibition above about 50%, passing the limit was not always enough
SR-BI uptake up: activators of SR-BI mediated DiI-HDL uptake, primary screen, ldlA[mSR-BI] CHO cells, DiI fluorescence; 3 h; 100 = double the neutral-control signal; activation, % at 12.5 µM; 320,000 compounds, 0.096% hits;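 active = mean replicate activation of at least 60% and every replicate at or above 60%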;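 note: 0% = median plate neutral-control signal and 100% = twice that signal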
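Test system: SR-BI-overexpressing, LDLR-lacking CHO cells; Also added: labelled HDL, 10 µg/mL; Measured by: bottom-read cell fluorescence after medium removal, ex 550/em 595 nm; Timing: 3 h uptake period with compound, 37 °C; Buffer or medium: F12, 0.5% BSA, 25 mM HEPES; Doses: single compound concentration, delivered by pin transfer.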
* marks the source's active call; other numbers are inactive results.

Screening O=C(NCCN1CCCC1)c1ccccc1Cl returned SR-BI DiI inh -15.6, Vif inh 3.9 and SR-BI uptake up 15.6.
`COc1ccc(OC)c(/C=C/c2nc3ccccc3[nH]c2=O)c1` gave SR-BI DiI inh 43.4, C2C12 statin 31.8, Vif inh active and SR-BI uptake up -43.4.
CCC(c1nnnn1C1CCCC1)N1CCN(c2ccccc2F)CC1 (configuration not stated) was read as SR-BI DiI inh -25.1, C2C12 statin 124.3*, Vif inh 4.0 and SR-BI uptake up 25.1.
C#CCSc1nc(=O)c2cccnc2n1-c1ccc(C)cc1 was read as SR-BI DiI inh -19.1, C2C12 statin 132.0*, Vif inh 1.6 and SR-BI uptake up 19.1.
Cc1cc(C)c(O)c(-c2cc(C(=O)Nc3cccnc3)[nH]n2)c1 was read as Vif inh -9.0.
`C[C@H](CO)N1C[C@H](C)[C@H](CN(C)Cc2cccnc2)Oc2ncc(-c3cccc(F)c3)cc2C1=O` gave C2C12 statin -0.3.
`O=C(CCSc1nc(-c2ccc3c(c2)OCO3)cc(C(F)(F)F)n1)NCc1ccco1` gave SR-BI DiI inh 81.8*, C2C12 statin 1.9, Vif inh 3.7 and SR-BI uptake up -82.6.
For NC(=O)[C@@H]1CCCNc2c(I)cc([N+](=O)[O-])cc2C(=O)N[C@@H](CCC(=O)O)C(=O)N[C@@H](CO)C(=O)N1 the results were SR-BI DiI inh -9.7, C2C12 statin 8.7, Vif inh 36.1 and SR-BI uptake up 9.7.
`Nc1c(C(=O)Nc2ccccc2)sc2nc3c(c(-c4ccco4)c12)CCC3` gave SR-BI DiI inh 80.2*, C2C12 statin 6.5 and SR-BI uptake up -80.2.
CCc1ccc(S(=O)(=O)Nc2cccc(-c3ccc4nnc(C)n4n3)c2)s1 was read as SR-BI DiI inh 31.5, C2C12 statin -6.6, Vif inh -0.7 and SR-BI uptake up -31.5.
`S=C1N(c2ccccc2)C(c2ccccc2)N2CCCN12` (configuration not stated) gave SR-BI DiI inh -20.9, C2C12 statin 132.0*, Vif inh -5.9 and SR-BI uptake up 20.9.
Screening C[C@H](CO)N1C[C@H](C)[C@H](CN(C)C(=O)c2cccc(F)c2)Oc2cc(-c3cncnc3)ccc2S1(=O)=O returned C2C12 statin 4.6.
`CSC(=S)N/N=C/c1ccccc1` gave SR-BI DiI inh -6.3, C2C12 statin 87.2*, Vif inh -3.4 and SR-BI uptake up 6.3.
`CC(C)NC(=O)N(C)C[C@H]1Oc2cc(C#CCN(C)C)ccc2S(=O)(=O)N([C@@H](C)CO)C[C@H]1C` gave C2C12 statin -1.3.
For COc1ccc(NC(=O)N(C)C[C@@H]2Oc3ccc(NC(=O)CCN4CCOCC4)cc3CC(=O)N([C@H](C)CO)C[C@@H]2C)cc1 the results were C2C12 statin 0.8.
For CCc1c(C(=O)N/N=C/c2sccc2C)nnn1-c1nonc1N the results were SR-BI DiI inh 77.0*, C2C12 statin -0.3, Vif inh -1.1 and SR-BI uptake up -77.0.
Screening Cc1ccccc1-c1cnc2c(c1)C(=O)N([C@@H](C)CO)C[C@@H](C)[C@H](CN(C)CC1CCOCC1)O2 returned C2C12 statin 6.8.
CC=Cc1ccc2n(c1=O)C[C@@H]1[C@@H](CO)[C@H](C(=O)Nc3nccs3)N(Cc3ccccc3F)[C@H]21 (mixture of isomers) was read as C2C12 statin -0.1.
Screening C[C@H]1CN([C@@H](C)CO)C(=O)Cc2cc(NS(=O)(=O)c3cn(C)cn3)ccc2O[C@H]1CN(C)S(=O)(=O)c1ccc(Cl)cc1 returned C2C12 statin -5.4.
`C[C@H]1CN([C@@H](C)CO)C(=O)CCCn2nncc2CO[C@@H]1CN(C)C(=O)CCCN(C)C` gave C2C12 statin -17.7.
For C[C@@H]1CN([C@@H](C)CO)C(=O)c2cc(NC(=O)Nc3ccc(F)cc3)ccc2O[C@@H](C)CCCCO[C@H]1CN(C)Cc1ccncc1 the results were C2C12 statin 107.0*.
`C[C@@H]1CCCCO[C@H](CN(C)C(=O)CCCN(C)C)[C@H](C)CN([C@@H](C)CO)C(=O)c2cc(NC(=O)Nc3ccc(C(F)(F)F)cc3)ccc2O1` gave C2C12 statin 5.8.
Screening CNS(=O)(=O)c1cccc(C(=O)Nc2cccnc2)c1 returned SR-BI DiI inh -15.8, C2C12 statin 7.5, Vif inh 51.4* and SR-BI uptake up 15.8.
`COc1ccc(-c2nc3ccccc3s2)cc1` gave SR-BI DiI inh 3.1, Vif inh 2.7 and SR-BI uptake up -3.1.
COCC(=O)Nc1ccc2c(c1)C(=O)N(C)C[C@@H](OC)[C@@H](C)CN(C(=O)C1CCCC1)[C@H](C)CO2 was read as C2C12 statin -8.4.
For N#Cc1c(-c2ccccc2)cc(C2CC2)nc1SCC(=O)c1cccs1 the results were SR-BI DiI inh 8.6, C2C12 statin 14.8, Vif inh 85.9* and SR-BI uptake up -8.6.
For c1ccc(C(c2ccccc2)N2CCN(Cc3nnnn3C3CCCC3)CC2)cc1 the results were SR-BI DiI inh 0.6, C2C12 statin 77.1* and SR-BI uptake up -0.6.
Screening CCC(=O)Nc1ccc(Cl)c(NC(=O)c2ccc(Br)o2)c1 returned SR-BI DiI inh 75.9*, C2C12 statin 0.7 and Vif inh -3.0.
For C[C@@H]1CN([C@@H](C)CO)C(=O)Cc2cc(NC(=O)C3CC3)ccc2O[C@H]1CN(C)Cc1ccc(Cl)c(Cl)c1 the results were C2C12 statin -49.6.
CNC(=O)c1sc(SC)cc1-c1ccc(Cl)cc1 was read as SR-BI DiI inh 51.4, C2C12 statin 8.7, Vif inh -1.4 and SR-BI uptake up -51.4.
Screening COc1ccc(Nc2cc(Cl)nc(N)n2)cc1 returned SR-BI DiI inh -66.7, C2C12 statin -2.8, Vif inh 15.0 and SR-BI uptake up 66.7*.
COc1ccc(C(=O)Nc2ccccc2N2CCN(C(=O)c3ccccc3)CC2)cc1Br was read as SR-BI DiI inh 85.8*, C2C12 statin 16.5, Vif inh -7.5 and SR-BI uptake up -85.7.
`C[C@@H]1CN([C@@H](C)CO)C(=O)c2cccc(N(C)C)c2O[C@H]1CN(C)Cc1ccc(Cl)c(Cl)c1` gave C2C12 statin -70.5.
N#C[C@H]1[C@@H](c2ccccc2)[C@H](CO)N1C(=O)c1cc(Cl)cc(Cl)c1 was read as C2C12 statin -0.5.
COc1cc(N=Nc2cccc(S(N)(=O)=O)c2)c2ccccc2c1N was read as SR-BI DiI inh 69.3, C2C12 statin 24.8, Vif inh 53.1* and SR-BI uptake up -69.3.
